ChEMBL document CHEMBL1129423, “Hypoglycemic activity of a series of alpha-alkylthio and alpha-alkoxy carboxylic acids related to ciglitazone” (J Med Chem, 1996)
The source made the active and inactive calls. The calls are words filed in the database; no cut-off is given here.

What was measured:
[1] = test system: Mus musculus; experiment: In vivo hypoglycemic activity expressed as percent glucose normalization in db/db mice at 1 mg/Kg; type: functional
[2] = test system: Mus musculus; experiment: In vivo hypoglycemic activity expressed as percent glucose normalization in db/db mice at 5 mg/Kg; type: functional
[3] = test system: Mus musculus; experiment: In vivo hypoglycemic activity expressed as percent glucose normalization in db/db mice at 0.01 mg/Kg; type: functional
[4] = test system: Mus musculus; experiment: In vivo hypoglycemic activity expressed as percent glucose normalization in db/db mice at 0.05 mg/Kg; type: functional
[5] = test system: Mus musculus; experiment: In vivo hypoglycemic activity expressed as percent glucose normalization in db/db mice at 0.1 mg/Kg; type: functional
[6] = test system: Mus musculus; experiment: In vivo hypoglycemic activity expressed as percent glucose normalization in db/db mice at 0.25 mg/Kg; type: functional
[7] = test system: Mus musculus; experiment: In vivo hypoglycemic activity expressed as percent glucose normalization in db/db mice at 0.5 mg/Kg; type: functional
[8] = test system: Mus musculus; experiment: In vivo hypoglycemic activity expressed as percent glucose normalization in ob/ob mice at 0.01 mg/Kg; type: functional
Method in brief: (§1)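 ob/ob mice received oral gavage once daily for 4 days in 0.25% (w/v) methylcellulose in water. Retro-orbital blood was taken before treatment and 24 h after the fourth dose. Glucose was measured by the hexokinase UV method. Results are % glucose normalization relative to vehicle (0%) and englitazone 100 mg/kg (100%), with significance at p<0.05.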

[9] = test system: Mus musculus; experiment: In vivo hypoglycemic activity expressed as percent glucose normalization in ob/ob mice at 0.1 mg/Kg; type: functional; method in brief: as §1
[10] = test system: Mus musculus; experiment: In vivo hypoglycemic activity expressed as percent glucose normalization in ob/ob mice at 1 mg/Kg; type: functional; method in brief: as §1
[11] = test system: Mus musculus; experiment: In vivo hypoglycemic activity expressed as percent glucose normalization in db/db mice at 5 mg/Kg; Not tested; type: functional
[12] = test system: Mus musculus; experiment: In vivo hypoglycemic activity expressed as percent glucose normalization in ob/ob mice at 0.01 mg/Kg; Inactive; type: functional, organism-based; method in brief: as §1
[13] = test system: Mus musculus; experiment: In vivo hypoglycemic activity expressed as percent glucose normalization in db/db mice at 2.5 mg/Kg; type: functional
[14] = test system: Mus musculus; experiment: In vivo hypoglycemic activity expressed as percent glucose normalization in db/db mice at 0.1 mg/Kg; Inactive; type: functional, organism-based
[15] = test system: Mus musculus; experiment: In vivo hypoglycemic activity expressed as percent glucose normalization in db/db mice at 0.05 mg/Kg; Inactive; type: functional, organism-based

| SMILES | Glucose normalisation [1] | Glucose normalisation [2] | Glucose normalisation [3] | Glucose normalisation [5] | Glucose normalisation [7] | other results |
| --- | --- | --- | --- | --- | --- | --- |
| C=CCOC(Cc1ccc2oc(Cc3nc(-c4ccccc4)oc3C)cc2c1)C(=O)O (stereo not drawn) | 85% | 92% | 27% | 85% | – | Glucose normalisation [4]: 91% |
| CCCCCCCCSC(Cc1ccc2oc(Cc3nc(-c4ccccc4)oc3C)cc2c1)C(=O)O (stereo not drawn) | 75% | 96% | – | 14% | 100% | Glucose normalisation [6]: 99% |
| Cc1oc(-c2ccccc2)nc1Cc1cc2cc(CC(OCCCO)C(=O)O)ccc2o1 (stereo not drawn) | – | – | – | 91% | – | Glucose normalisation [4]: 19% |
| CCOC(Cc1ccc2oc(Cc3nc(-c4ccccc4)oc3C)cc2c1)C(=O)O (stereo not drawn) | – | 100% | 69% | 100% | – | Glucose normalisation [6]: 100%; Glucose normalisation [4]: 97% |
| CCOC(Cc1ccc2oc(Cc3nc(-c4ccco4)oc3C)cc2c1)C(=O)O (stereo not drawn) | 100% | – | 63% | 100% | – | – |
| CCO[C@@H](Cc1ccc2oc(Cc3nc(-c4ccccc4)oc3C)cc2c1)C(=O)O | – | – | 78% | 100% | – | – |
| CCCSC(Cc1ccc2oc(Cc3nc(-c4ccccc4)oc3C)cc2c1)C(=O)O (stereo not drawn) | 69% | 94% | – | – | 82% | Glucose normalisation [6]: 39% |
| CCOC(CCc1ccc2oc(Cc3nc(-c4ccccc4)oc3C)cc2c1)C(=O)O (stereo not drawn) | 90% | 100% | – | – | 75% | Glucose normalisation [6]: 13% |
| Cc1oc(-c2cccc(F)c2)nc1Cc1cc2cc(CC3SC(=O)NC3=O)ccc2o1 (stereo not drawn) | – | – | – | – | – | Glucose normalisation [8]: 12%; Glucose normalisation [9]: 88%; Glucose normalisation [10]: 100% |
| CCOC(C(=O)O)c1ccc2oc(Cc3nc(-c4ccccc4)oc3C)cc2c1 (stereo not drawn) | – | – | – | – | – | Glucose normalisation [11]: 9% |
| CCOC(Cc1ccc2oc(Cc3nc(-c4cccs4)oc3C)cc2c1)C(=O)O (stereo not drawn) | 100% | – | 98% | 100% | – | Glucose normalisation [4]: 100% |
| Cc1oc(C2CCCCC2)nc1Cc1cc2cc(CC3SC(=O)NC3=O)ccc2o1 (stereo not drawn) | – | – | – | – | – | Glucose normalisation [12]: inactive; Glucose normalisation [9]: 90%; Glucose normalisation [10]: 100% |
| CCCS[C@H](Cc1ccc2oc(Cc3nc(-c4ccccc4)oc3C)cc2c1)C(=O)O | 56% | – | – | – | 45% | Glucose normalisation [13]: 75% |
| CCCS[C@@H](Cc1ccc2oc(Cc3nc(-c4ccccc4)oc3C)cc2c1)C(=O)O | 91% | – | – | – | 52% | Glucose normalisation [13]: 69% |
| Cc1oc(-c2ccccc2)nc1Cc1cc2cc(CC(SCc3ccccc3)C(=O)O)ccc2o1 (stereo not drawn) | 88% | 100% | – | – | 93% | Glucose normalisation [6]: 72%; Glucose normalisation [14]: inactive |
| Cc1oc(-c2ccc(Cl)cc2)nc1Cc1cc2cc(CC3SC(=O)NC3=O)ccc2o1 (stereo not drawn) | – | – | – | – | – | Glucose normalisation [8]: 0%; Glucose normalisation [9]: 100%; Glucose normalisation [10]: 100% |
| CCO[C@H](Cc1ccc2oc(Cc3nc(-c4ccccc4)oc3C)cc2c1)C(=O)O | 74% | – | 16% | 19% | – | – |
| CSC(Cc1ccc2oc(Cc3nc(-c4ccccc4)oc3C)cc2c1)C(=O)O (stereo not drawn) | 89% | – | – | 26% | 100% | Glucose normalisation [6]: 16% |
| COC(Cc1ccc2oc(Cc3nc(-c4ccccc4)oc3C)cc2c1)C(=O)O (stereo not drawn) | 100% | 94% | 44% | 83% | – | Glucose normalisation [4]: 82% |
| Cc1oc(-c2ccccc2)nc1Cc1cc2cc(CC(Sc3ccccc3)C(=O)O)ccc2o1 (stereo not drawn) | 90% | 70% | – | 86% | 100% | Glucose normalisation [6]: 92% |
| CCSC(Cc1ccc2oc(Cc3nc(-c4ccccc4)oc3C)cc2c1)C(=O)O (stereo not drawn) | 60% | 86% | – | – | 80% | Glucose normalisation [6]: 3% |
| CCOC(Cc1ccc2oc(Cc3nc(-c4ccc(OC)cc4)oc3C)cc2c1)C(=O)O (stereo not drawn) | 100% | – | 46% | 100% | – | Glucose normalisation [15]: inactive |
| Cc1oc(-c2ccccc2)nc1Cc1cc2cc(CC(OCc3ccccc3)C(=O)O)ccc2o1 (stereo not drawn) | – | – | 74% | 100% | – | Glucose normalisation [4]: 100% |
| CCCOC(Cc1ccc2oc(Cc3nc(-c4ccccc4)oc3C)cc2c1)C(=O)O (stereo not drawn) | 100% | 100% | 43% | 100% | – | Glucose normalisation [4]: 76% |
| C#CCOC(Cc1ccc2oc(Cc3nc(-c4ccccc4)oc3C)cc2c1)C(=O)O (stereo not drawn) | 74% | 100% | – | – | – | – |
| Cc1oc(-c2ccccc2)nc1Cc1cc2cc(CC3SC(=O)NC3=O)ccc2o1 (stereo not drawn) | – | – | – | – | – | Glucose normalisation [8]: 76%; Glucose normalisation [9]: 93% |
| Cc1ccccc1-c1nc(Cc2cc3cc(CC4SC(=O)NC4=O)ccc3o2)c(C)o1 (stereo not drawn) | – | – | – | – | – | Glucose normalisation [8]: 11%; Glucose normalisation [9]: 91%; Glucose normalisation [10]: 100% |
| Cc1cccc(-c2nc(Cc3cc4cc(CC5SC(=O)NC5=O)ccc4o3)c(C)o2)c1 (stereo not drawn) | – | – | – | – | – | Glucose normalisation [8]: 78%; Glucose normalisation [9]: 79%; Glucose normalisation [10]: 100% |
